Source: the RNAGym collection of RNA variant scans (doi:10.1126/science.aae0568)
This sample holds only a part of the variants without activity.

B1: tRNA (parent)
chain: GUUCCGUUGGCGUAAUGGUAACGCGUCUCCCUCCUAAGGAGAAGACUGCGGGUUCGAGUCCCGUACGGAACG

Variants of: B1
Assay: yeast fitness relative to wild type (ratio to wild type); higher = fitter; tRNA-Arg(CCU), competitive growth, 37 C, YPD
Method in brief: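 Changes in genotype frequencies gave Darwinian fitness relative to wild type. Frequencies were read by 100-nucleotide paired-end sequencing of gene amplicons before and after pooled Saccharomyces cerevisiae strains, carrying tRNA-Arg(CCU) gene variants at the native locus, were competed in YPD at 37°C for 24 hours in six replicates. A genotype was kept only with ≥ 100 starting reads, and estimates < 0.5 were set to 0.5.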

Variant | yeast fitness
GUUCCGUUGGCAUAAUGGUAACGCGCCUCCCUCCUAAGGAGAAGACUGCGGGUUCGAGUCCCGUACGGAACG [G12A U26C] | 0.878
GUUCCGUUGGCAUAAUGGUAACGCGCCUCCCUCCUAAGGAGAAGACUGCGGGUUCGAGUCCUGUACGGAACG [G12A U26C C62U] | 0.579
GUUCCGUUGGCAUAAUGGUAACGCGCCUCCCUCCUAAGGAGAAGACUGCGGGUUCGAAUCCCGUACGGAACG [G12A U26C G58A] | 0.675
GUUCCGUUGGCAUAAUGGUAACGCGCCUCCCUCCUAAGGAGAAGACCGCGGGUUCGCGUCCCGUACGGAACG [G12A U26C U47C A57C] | ≤ 0.5
GUUCCGUUGGCAUAAUGGUAACGCGUCACCCUCCUAAGGAGAAGACUGCGGGUUGGAGUCCCGUACGGAACG [G12A U28A C55G] | ≤ 0.5
GUUCCGUUGGCAUAAUGGUAACGCGUCACCCUCCUAAGGAGAAGACUGCGGGUCCGAGUCCCAUACGGAGCG [G12A U28A U54C G63A A70G] | ≤ 0.5
GUUCCGUUGGCAUAAUGGUAACGCGUCCCCCUCCUACGGAGACGACUGGGGGUUCGAGUCCCGUACGGAACG [G12A U28C A37C A43C C49G] | 0.548
GUUCCGUUGGCAUAAUGGUAACGCGUCCCCCUCCUAAGGCGAAGACUACGGGUUCGAGUCCCGUACGGAACG [G12A U28C A40C G48A] | 0.61
GUUCCGUUGGCAUAAUGGUAACGCGUCCCCUUCCUAAGGAGAAGACUGCGGAUUCCAGUCCCGUACGGAACG [G12A U28C C31U G52A G56C] | ≤ 0.5
GUUCCGUUGGCAUAAUGGUAACGCGUCGCCCUCCUGAGGAGAAGACUGCGGGUUCGAGUCCCGUACGGAACG [G12A U28G A36G] | ≤ 0.5
GUUCCGUUGGCAUAAUGGUAACGCGUCGCUCUCCUCAGGAGAAGACUGCGGGUUCGAGUCCCGUACGGAACG [G12A U28G C30U A36C] | ≤ 0.5
GUUCCGUUGGCAUAAUGGUAACGCGUCGCUCUCCUAAGGAGAAGACUGCGGGUUCGAGUCACGUACGGUACG [G12A U28G C30U C61A A69U] | 0.679
GUUCCGUUGGCAUAAUGGUAACGCGUCGCCCUGCUAAGGAGAAGACUGCGGGUUCGAGUCCCGUACGGUACG [G12A U28G C33G A69U] | ≤ 0.5
GUUCCGUUGGCAUAAUGGUAACGCGUCUCCCACCUAAGGAGAAGAAUGCGGGUUCGAGUCCCGUAUGGAACG [G12A U32A C46A C66U] | ≤ 0.5
GUUCCGUUGGCAUAAUGGUAACGCGUCUCCCCCCUAAGGAGAAGACUGCGGGUUCGAGUCCCGUACGGAACG [G12A U32C] | 0.914
GUUCCGUUGGCAUAAUGGUAACGCGUCUCCCCCCUAAGGAGCACACUGCGGGUUCGAGUCCCGUACGGCACG [G12A U32C A42C G44C A69C] | ≤ 0.5
GUUCCGUUGGCAUAAUGGUAACGCGUCUCCCCCCAAAGGAGAAGACUGCGGGUUCGAAUCCCGUACGAAACG [G12A U32C U35A G58A G68A] | ≤ 0.5
GUUCCGUUGGCAUAAUGGUAACGCGUCUCCCGUCUAAGGAGAAGUCUGCGGGUUUGAGUCCCGUACGGAACG [G12A U32G C33U A45U C55U] | ≤ 0.5
GUUCCGUUGGCAUAAUGGUAACGCGUCUCCCGUCUAAGGAGAAGACUGCGGGUUGGAGUCCCGUACGGAGCG [G12A U32G C33U C55G A70G] | ≤ 0.5

Variant | yeast fitness
GUUCCGUUGGCAUAAUGGUAACGCGUCUCCCUCCAAAGGAGAAGACUGCGGGUUCGAGUCCCGUACGGAACG [G12A U35A] | 0.706
GUUCCGUUGGCAUAAUGGUAACGCGUCUCCCUCCAAAGGAGAAGACUGCGCGUUCGAGUCCCGUACGGAACG [G12A U35A G51C] | ≤ 0.5
GUUCCGUUGGCAUAAUGGUAACGCGUCUCCCUCCAAAGGAGAAGACUGCGGGUUCGAAUCCCGUAGGAAACG [G12A U35A G58A C66G G68A] | ≤ 0.5
GUUCCGUUGGCAUAAUGGUAACGCGUCUCCCUCCCACGGAGAAGACUGCGGGUUCGAGUCCUGUCCGGAACG [G12A U35C A37C C62U A65C] | ≤ 0.5
GUUCCGUUGGCAUAAUGGUAACGCGUCUCCCUCCUAAGGAGAAGACCGCGGGUUCGAGUCCCGUACGGAACG [G12A U47C] | 0.905
GUUCCGUUGGCAUAAUGGUAACGCGUCUCCCUCCUAAGGAGAAGACCGCGGGUUCGCGUCCCGUACGGAACG [G12A U47C A57C] | 0.579
GUUCCGUUGGCAUAAUGGUAACGCGUCUCCCUCCUAAGGAGAAGACCGCGGGUUCGAGUCCCGUACGGUACG [G12A U47C A69U] | 0.757
GUUCCGUUGGCAUAAUGGUAACGCGUCUCCCUCCUAAGGAGAAGACGGCGGGAUCGAGUCCCGUACGGAACG [G12A U47G U53A] | ≤ 0.5
GUUCCGUUGGCAUAAUGGUAACGCGUCUCCCUCCUAAGGAGAAGACUGCGGGAUCGAGUCCCGUACGGAACG [G12A U53A] | 0.62
GUUCCGUUGGCAUAAUGGUAACGCGUCUCCCUCCUAAGGAGAAGACUGCGGGGUCGACUCACGUACGGAACG [G12A U53G G58C C61A] | ≤ 0.5
GUUCCGUUGGCAUAAUGGUAACGCGUCUCCCUCCUAAGGAGAAGACUGCGGGUGCGAGUCCCGUUCAGAACG [G12A U54G A65U G67A] | ≤ 0.5
GUUCCGUUGGCAUAAUGGUAACGCGUCUCCCUCCUAAGGAGAAGACUGCGGGUUCGAGUCCCGAACGGAACG [G12A U64A] | 0.849
GUUCCGUUGGCCUAAUGGUAACGCGUCUCCCUCCUAAGGAGAAGACUGCGGGUUCGAGUCCCGUACGGAACG [G12C] | 0.98
GUUCCGUUGGCCUCAUGGUAACGCGUCUCCCUCCUAAGGAGAAGACUGCGGGUUCGAGUCCCGUACGGAACG [G12C A14C] | 0.731
GUUCCGUUGGCCUCGUGGUAACGCGUCUCCCUCCUACGGAGAAGACUGCGGGUUCGAGUCCCGUACGGAACG [G12C A14C A15G A37C] | 0.606
GUUCCGUUGGCCUCGUGGUAACGCGUCUCCCUCCUACGGAGAAGACUGCGGGUUCGUGUCCCGUACGGAACG [G12C A14C A15G A37C A57U] | 0.682
GUUCCGUUGGCCUCAUGGUAACGUGUCUCCCUCCUAAGGAGAAGUCUGCGGGUUCGAAUCCCGUGCGGAACG [G12C A14C C24U A45U G58A A65G] | ≤ 0.5
GUUCCGUUGGCCUCAUGGUAACGCGCCUCCCUCCUAAGGUACAGACUGCGGGUUCGAGUCCCGUACGGAACG [G12C A14C U26C A40U G41A A42C] | ≤ 0.5
GUUCCGUUGGCCUGCUGGUAACGCGUCUCCCUCCUAAGGAACAGACUGCCGGUUCGAGUCCCGUACGGAGCG [G12C A14G A15C G41A A42C G50C A70G] | ≤ 0.5
